One assay relates to LNCaP. Kind of assay: Cytotoxicity against human LNCaP cells after 5 days by MTT assay. It is filed as functional, cell-based. The essentials: (§1)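 Cells grown in RPMI 1640 with 10% heat-inactivated FCS, 100 IU/mL penicillin and 100 µg/mL streptomycin. 1000 cells seeded per well; test samples added in fresh medium 24 h later, then 5 days at 37 °C. MTT (2 mg/mL solution) added for 4 h; cells dissolved in DMSO for 10 min; A540 read. Untreated cells taken as 100% survival; IC50 from viability-concentration plots; etoposide positive control.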

In another assay the test system is Pyricularia. Briefly: Morphological deformation in Pyricularia oryzae mycelia. It is filed as functional. The essentials:
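Mycelia germinated from P. oryzae conidia were scored for morphological deformation. The endpoint was the minimum morphological deformation concentration (MMDC), the lowest concentration that produced deformation. Griseofulvin and fusarelin A served as positive controls.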

The subject of a further assay is T47D. Kind of assay: Cytotoxicity against human T47D cells after 5 days by MTT assay. It is filed as functional, cell-based. The essentials: (§2)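 Cells grown in RPMI 1640 with 10% heat-inactivated FCS, penicillin/streptomycin and 5 µg/mL insulin. 1000 cells seeded per well; test samples added in fresh medium 24 h later, then 5 days at 37 °C. MTT (2 mg/mL solution) added for 4 h; cells dissolved in DMSO for 10 min; absorbance read at 540 nm. Untreated cells set as 100% survival; IC50 from viability-concentration plots; etoposide positive control.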
In general terms: Formazan colour is commonly taken as a measure of viable cells.

A further assay deals with HT-29. Briefly: Cytotoxicity against human HT-29 cells after 5 days by MTT assay. It is filed as functional, cell-based. The essentials: as §1
Another assay deals with MDA-MB-231. Briefly: Cytotoxicity against human MDA-MB-231 cells after 5 days by MTT assay. It is filed as functional, cell-based. The essentials:
as §2

A further assay relates to HCT-15. Kind of assay: Cytotoxicity against human HCT-15 cells after 5 days by MTT assay. The assay is classed as functional, cell-based. The essentials:
as §1

The next assay deals with PC-3. Kind of assay: Cytotoxicity against human PC-3 cells after 5 days by MTT assay. The assay is classed as functional, cell-based. The essentials:
as §1

Molecules are shown by their SMILES. Calls of active or inactive are those of the source. The rule behind the calls is not given here.

Take `CC(=O)C1=CC[C@H]2[C@@H]3CC=C4C[C@@H](O[C@@H]5O[C@H](CO)[C@@H](O[C@@H]6O[C@@H](C)[C@H](O)[C@@H](O)[C@H]6O)[C@H](O)[C@H]5O[C@@H]5O[C@@H](C)[C@H](O)[C@@H](O)[C@H]5O)CC[C@]4(C)[C@H]3CC[C@]12C`: the result in the assay on LNCaP, with T47D, in the assay on HT-29, with MDA-MB-231, in the assay with HCT-15 and in the assay with PC-3 was inactive. The same compound registered an Activity with Pyricularia of 236 µM.
In the case of `CC(=O)[C@H]1[C@@H](OC(=O)CCC(C)CO[C@@H]2O[C@H](CO)[C@@H](O)[C@H](O)[C@H]2O)C[C@H]2[C@@H]3CC=C4C[C@@H](O[C@@H]5O[C@H](CO)[C@@H](O[C@@H]6O[C@@H](C)[C@H](O)[C@@H](O)[C@H]6O)[C@H](O)[C@H]5O[C@@H]5O[C@@H](C)[C@H](O)[C@@H](O)[C@H]5O)CC[C@]4(C)[C@H]3CC[C@@]21C` (some centres undefined) [HYPOGLAUCIN G], the outcome in the assay on LNCaP, in the assay on T47D, with HT-29, in the assay with MDA-MB-231, in the assay on HCT-15 and in the assay with PC-3 was inactive. The Activity in the assay on Pyricularia came to 135 µM.

(Values after ChEMBL document CHEMBL1158019, “A new pregnane glycoside from Dioscorea collettii var. hypoglauca” (1999).)
